ChEMBL document CHEMBL3576783, “Synthesis and evaluation of 1,2,4-triazolo[1,5-a]pyrimidines as antibacterial agents against Enterococcus faecium” (J Med Chem, 2015)
≈ marks a conversion by molar mass, not a printed value.

Test system: not listed separately
Experiment: Induction of hemolysis in RBC (unknown origin) at 64 ug/ml
Conditions: erythrocytes

**Q.** For CC1=C(C(N)=O)C(c2ccc(N(C)C)cc2)n2nc(SCc3ccc([N+](=O)[O-])cc3)nc2N1 (stereo not drawn), which Activity is on record?
**A.** 23%

**Q.** With CCSc1ccc(C2C(C(N)=O)=C(C)Nc3nc(SCc4ccccc4)nn32)cc1 (stereo not drawn) as the compound, how does the Activity read?
**A.** 46%

Test system: Enterococcus faecium
Experiment: Antibacterial activity against vancomycin-susceptible Enterococcus faecium 119-39A assessed as bacterial growth inhibition after 16-20 hrs by broth microdilution method
Format: functional
Conditions: not given
Outline: (§1)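 CLSI broth microdilution in cation-adjusted Mueller Hinton II broth, triplicate. Cultures grown to OD600 about 0.60-0.80, diluted 100-fold; final inoculum 5×10^5 CFU/mL. Compounds from 5 mg/mL DMSO stock diluted in medium, final 2% (v/v) DMSO plus 0.25% (v/v) glacial acetic acid. Incubated 35 °C, 16-20 h, then MIC read.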

**Q.** Which MIC does the source give for CC1=C(C(N)=O)C(c2ccc(N(C)C)cc2)n2nc(SCc3ccc([N+](=O)[O-])cc3)nc2N1 (stereo not drawn) here?
**A.** 16 µg/mL (≈ 34.4 µM)

**Q.** For CCSc1ccc(C2C(C(N)=O)=C(C)Nc3nc(SCc4ccccc4)nn32)cc1 (stereo not drawn), which MIC is on record?
**A.** 8 µg/mL (≈ 18.3 µM)

Test system: Enterococcus faecium
Experiment: Antibacterial activity against vancomycin and teicoplanin-resistant Enterococcus faecium ATCC 700221 isolated from human faeces assessed as bacterial growth inhibition after 16-20 hrs by broth microdilution method
Format: functional
Conditions: ATCC 700221, Feces
Outline: as §1, with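 “Broth” for “CLSI broth”, “broth, run to CLSI method,” for “broth,”, “Cells” for “Cultures”, “~0.60-0.80,” for “about 0.60-0.80,”, “stocks” for “stock”, “°C for” for “°C,”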

**Q.** With CC1=C(C(N)=O)C(c2ccc(N(C)C)cc2)n2nc(SCc3ccc([N+](=O)[O-])cc3)nc2N1 (stereo not drawn) as the compound, how does the MIC read?
**A.** 8 µg/mL (≈ 17.2 µM)

Test system: Enterococcus faecium
Experiment: microbe, parasite or virus in culture
Conditions: NCTC 7171

**Q.** Which MIC does the source give for CC1=C(C(N)=O)C(c2ccsc2)n2nc(SCc3ccccc3)nc2N1 (stereo not drawn) here?
**A.** > 128 µg/mL

**Q.** Which MIC does the source give for O=C1CCCC2=C1C(c1ccc(Cl)cc1)n1nc(SCc3cccc4ccccc34)nc1N2 (stereo not drawn) here?
**A.** > 128 µg/mL

**Q.** Which MIC does the source give for CC1=C(C(N)=O)C(c2ccc(N(C)C)cc2)n2nc(SCc3ccncc3)nc2N1 (stereo not drawn) here?
**A.** 128 µg/mL (≈ 304 µM)

**Q.** For CC1=C(C(N)=O)C(c2ccc(C)cc2)n2nc(SCc3ccccc3)nc2N1 (stereo not drawn), which MIC is on record?
**A.** > 128 µg/mL

**Q.** For CC1=C(C(=O)Nc2ccc(C)cc2C)C(c2ccc(Cl)cc2)n2nc(C(=O)OC(C)C)nc2N1 (stereo not drawn), which MIC is on record?
**A.** 16 µg/mL (≈ 33.3 µM)

**Q.** With CCc1ccc(C2C(C(=O)Nc3ccccc3OC)=C(C)Nc3nc(SCc4ccccc4)nn32)cc1 (stereo not drawn) as the compound, how does the MIC read?
**A.** > 128 µg/mL

**Q.** Which MIC does the source give for CC1=C(C(N)=O)C(c2ccc(N(C)C)cc2)n2nc(SCc3ccc(C)cc3)nc2N1 (stereo not drawn) here?
**A.** > 128 µg/mL

**Q.** With CC1=C(C(N)=O)C(c2cccc(C(C)C)c2)n2nc(SCc3ccccc3)nc2N1 (stereo not drawn) as the compound, how does the MIC read?
**A.** 16 µg/mL (≈ 38.1 µM)

**Q.** For CC1=C(C(N)=O)C(c2cccs2)n2nc(SCc3ccccc3)nc2N1 (stereo not drawn), which MIC is on record?
**A.** > 128 µg/mL

**Q.** For CC1=C(C(=O)Nc2ccc(C)cc2C)C(c2cccs2)n2nc(SCc3cccc(Cl)c3)nc2N1 (stereo not drawn), which MIC is on record?
**A.** > 128 µg/mL

**Q.** For CNC(=O)C1=C(C)Nc2nc(SCc3ccccc3)nn2C1c1ccc(N(C)C)cc1 (stereo not drawn), which MIC is on record?
**A.** 8 µg/mL (≈ 18.4 µM)

**Q.** For CC1=C(C(=O)Nc2ccccc2C)C(c2ccc(C)cc2)n2nc(SCc3cccc(C)c3)nc2N1 (stereo not drawn), which MIC is on record?
**A.** > 128 µg/mL

**Q.** With CC1=C(C(N)=O)C(c2cccs2)n2ncnc2N1 (stereo not drawn) as the compound, how does the MIC read?
**A.** > 128 µg/mL

**Q.** For CC1=C(C(N)=O)C(c2ccc(C(C)C)cc2)n2nc(SCCNC(=O)OCc3ccccc3)nc2N1 (stereo not drawn), which MIC is on record?
**A.** > 128 µg/mL

**Q.** Which MBC does the source give for CC1=C(C(N)=O)C(c2ccc(N(C)C)cc2)n2nc(SCc3ccc([N+](=O)[O-])cc3)nc2N1 (stereo not drawn) here?
**A.** 16 µg/mL (≈ 34.4 µM)

**Q.** What about the MIC of the same compound?
**A.** 4 µg/mL (≈ 8.59 µM)

**Q.** Which MIC does the source give for CC1=C(C(=O)Nc2ccc(C)cc2C)C(c2ccc(C)cc2)n2nc(SCc3cccc(C)c3)nc2N1 (stereo not drawn) here?
**A.** > 128 µg/mL

**Q.** With CCc1ccc(C2C(C(=O)Nc3ccccc3)=C(C)Nc3nc(SCc4cccc(OC)c4)nn32)cc1 (stereo not drawn) as the compound, how does the MIC read?
**A.** > 128 µg/mL

**Q.** With CC1=C(C(N)=O)C(c2cccc(OC(C)C)c2)n2nc(SCc3ccccc3)nc2N1 (stereo not drawn) as the compound, how does the MIC read?
**A.** > 128 µg/mL

**Q.** Which MIC does the source give for CC1=C(C(N)=O)C(c2ccc(OC(F)(F)F)cc2)n2nc(SCc3ccccc3)nc2N1 (stereo not drawn) here?
**A.** 8 µg/mL (≈ 17.3 µM)

**Q.** With CCOC(=O)CSc1nc2n(n1)C(c1ccc(N(C)C)cc1)C(C(N)=O)=C(C)N2 (stereo not drawn) as the compound, how does the MIC read?
**A.** > 128 µg/mL

**Q.** With CCOC(=O)c1nc2n(n1)C(c1ccc(N(C)C)cc1)C(C(N)=O)=C(C)N2 (stereo not drawn) as the compound, how does the MIC read?
**A.** > 128 µg/mL

**Q.** With COc1ccc(C2C(C(N)=O)=C(C)Nc3nc(SCc4ccccc4)nn32)cc1O (stereo not drawn) as the compound, how does the MIC read?
**A.** > 128 µg/mL

**Q.** Which MIC does the source give for CCOC(=O)C1=C(C)Nc2nc(SCc3ccccc3)nn2C1c1ccc(N(C)C)cc1 (stereo not drawn) here?
**A.** > 128 µg/mL

**Q.** For COC(=O)c1ccc(CSc2nc3n(n2)C(c2ccc(N(C)C)cc2)C(C(N)=O)=C(C)N3)cc1 (stereo not drawn), which MIC is on record?
**A.** > 128 µg/mL

**Q.** Which MIC does the source give for COC(=O)c1nc2n(n1)C(c1ccc(N(C)C)cc1)C(C(N)=O)=C(C)N2 (stereo not drawn) here?
**A.** > 128 µg/mL

**Q.** With COc1ccc(CSc2nc3n(n2)C(c2ccc(N(C)C)cc2)C(C(N)=O)=C(C)N3)cc1 (stereo not drawn) as the compound, how does the MIC read?
**A.** > 128 µg/mL

**Q.** For COc1ccc(C2C3=C(CCCC3=O)Nc3nc(SCc4ccc(C(=O)O)cc4)nn32)cc1 (stereo not drawn), which MIC is on record?
**A.** > 128 µg/mL

**Q.** For CCOC(=O)C1=C(C)Nc2nc(SCc3ccc(C(=O)O)cc3)nn2C1c1cccs1 (stereo not drawn), which MIC is on record?
**A.** > 128 µg/mL

**Q.** With CC1=C(C(=O)Nc2ccccc2)C(c2ccc(N(C)C)cc2)n2nc(SCc3ccccc3)nc2N1 (stereo not drawn) as the compound, how does the MIC read?
**A.** 8 µg/mL (≈ 16.1 µM)

**Q.** For CC1=C(C(N)=O)C(c2ccc(C#N)cc2)n2nc(SCc3ccccc3)nc2N1 (stereo not drawn), which MIC is on record?
**A.** 16 µg/mL (≈ 39.8 µM)

**Q.** For CSc1nc2n(n1)C(c1ccc(N(C)C)cc1)C(C(N)=O)=C(C)N2 (stereo not drawn), which MIC is on record?
**A.** > 128 µg/mL

**Q.** For CCc1ccc(C2C(C(=O)Nc3ccccc3C)=C(C)Nc3nc(SCc4cccc(OC)c4)nn32)cc1 (stereo not drawn), which MIC is on record?
**A.** > 128 µg/mL

**Q.** Which MIC does the source give for CC(=O)Nc1ccc(C2C(C(N)=O)=C(C)Nc3nc(SCc4ccccc4)nn32)cc1 (stereo not drawn) here?
**A.** 128 µg/mL (≈ 295 µM)

**Q.** For CCc1cccc(C2C(C(N)=O)=C(C)Nc3nc(SCc4ccccc4)nn32)c1 (stereo not drawn), which MIC is on record?
**A.** 16 µg/mL (≈ 39.5 µM)

**Q.** For CC1=C(C(N)=O)C(c2ccc(N(C)C)cc2)n2nc(SCc3ccc(C(F)(F)F)cc3)nc2N1 (stereo not drawn), which MIC is on record?
**A.** > 128 µg/mL

**Q.** Which MIC does the source give for CC1=C(C(N)=O)C(c2ccccc2C(F)(F)F)n2nc(SCc3ccccc3)nc2N1 (stereo not drawn) here?
**A.** > 128 µg/mL

**Q.** Which MIC does the source give for COc1cc(C2C(C(=O)Nc3ccc(C)cc3C)=C(C)Nc3nc(SCc4ccccc4)nn32)ccc1O (stereo not drawn) here?
**A.** 16 µg/mL (≈ 30.3 µM)

**Q.** With CC1=C(C(N)=O)C(c2ccccc2)n2nc(SCc3ccccc3)nc2N1 (stereo not drawn) as the compound, how does the MIC read?
**A.** > 128 µg/mL

**Q.** With CC1=C(C(=O)Nc2ccccc2)C(c2ccc(C)cc2)n2nc(SCc3ccccc3C)nc2N1 (stereo not drawn) as the compound, how does the MIC read?
**A.** > 128 µg/mL

**Q.** With CC1=C(C(N)=O)C(C2CCCCC2)n2nc(SCc3ccccc3)nc2N1 (stereo not drawn) as the compound, how does the MIC read?
**A.** > 128 µg/mL

**Q.** Which MIC does the source give for CCSc1ccc(C2C(C(N)=O)=C(C)Nc3nc(SCc4ccccc4)nn32)cc1 (stereo not drawn) here?
**A.** 4 µg/mL (≈ 9.14 µM)

Test system: not listed separately
Experiment: Apparent intrinsic clearance in human liver S9 at 10 uM after 60 mins by UPLC analysis
Format: ADME, subcellular, Liver S9 fraction
Conditions: read-out: CLH(app)
Outline: (§2)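 Pooled human liver S9 (1 mg/mL) with 1 mM NADPH and 10 μM compound in sodium phosphate buffer (0.20 M phosphate, 0.15 M NaCl, pH 7.4), 37 °C for 60 min. Six time points quenched in acetonitrile with internal standard, analysed by UPLC-MRM. Half-life taken from first-order rate constant; CLint scaled with 45 mg protein/g liver and 20 g liver/kg. Run in duplicate.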

**Q.** With CC1=C(C(N)=O)C(c2ccc(N(C)C)cc2)n2nc(SCc3ccc([N+](=O)[O-])cc3)nc2N1 (stereo not drawn) as the compound, how does the CLint scaled at 10 µM read?
**A.** < 10.4 mL/min/kg

**Q.** With CCSc1ccc(C2C(C(N)=O)=C(C)Nc3nc(SCc4ccccc4)nn32)cc1 (stereo not drawn) as the compound, how does the CLint scaled at 10 µM read?
**A.** < 10.4 mL/min/kg

Test system: Liver
Experiment: Half life in human liver S9 at 10 uM after 60 mins by UPLC analysis
Format: ADME, subcellular, Liver S9 fraction
Conditions: s9, 1 h
Outline: as §2

**Q.** For CC1=C(C(N)=O)C(c2ccc(N(C)C)cc2)n2nc(SCc3ccc([N+](=O)[O-])cc3)nc2N1 (stereo not drawn), which t1/2 is on record?
**A.** > 1 h

**Q.** For CCSc1ccc(C2C(C(N)=O)=C(C)Nc3nc(SCc4ccccc4)nn32)cc1 (stereo not drawn), which t1/2 is on record?
**A.** > 1 h

Test system: Enterococcus faecium
Experiment: Antibacterial activity against copper, erythromycin, teracycline-resistant and vancomycin and teicoplanin-sensitive Enterococcus faecium ATCC BAA2127 assessed as bacterial growth inhibition after 16-20 hrs by broth microdilution method
Format: functional
Conditions: not given
Outline: as §1

**Q.** For CC1=C(C(N)=O)C(c2ccc(N(C)C)cc2)n2nc(SCc3ccc([N+](=O)[O-])cc3)nc2N1 (stereo not drawn), which MIC is on record?
**A.** 32 µg/mL (≈ 68.7 µM)

**Q.** Which MIC does the source give for CCSc1ccc(C2C(C(N)=O)=C(C)Nc3nc(SCc4ccccc4)nn32)cc1 (stereo not drawn) here?
**A.** 16 µg/mL (≈ 36.6 µM)
